Here are results for 13 compounds from ChEMBL document CHEMBL1147498, “6-aryl-2,4-dioxo-5-hexenoic acids, novel integrase inhibitors active against HIV-1 multiplication in cell-based assays” (Bioorg Med Chem Lett, 2004).

In one data set the test system is MT4. The data set is described as follows: Effective concentration required to reduce the exponential growth of MT-4/KB cells. The note with it: Homo sapiens. The format is functional, cell-based. Summed up: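 Cell-based HIV-1 multiplication assay in MT-4 cells, run in parallel with cytotoxicity on mock-infected cells. Value is the concentration giving 50% reduction of exponential growth of MT-4/KB cells. Mean of three independent determinations.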

A short description of data set [1]: (§1) Cytotoxic concentration required to reduce the viability of mock-infected cells was determined by using MTT assay. Summed up: (§2)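 Viability of mock-infected cells read by MTT, run in parallel with the antiviral assay. Value is the dose giving a 50% loss of viability. Mean of three independent determinations.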
Background: Tetrazolium assays rely on reduction of a dye to a coloured formazan, in cell work by metabolically active cells.

Data set [2] in a line: Selectivity index was determined. The format is functional.
Data set [3] addresses Human immunodeficiency virus type 1 integrase (Human immunodeficiency virus 1, UniProt Q7ZJM1). The data set can be described thus: Inhibitory activity against HIV-1 integrase.
A short description of data set [4]: as §1. The format is functional. In a few lines: as §2

Where “and” joins values, the source holds several entries; their conditions need not be identical. Equal entries are not always repeated. Bounds are passed on as bounds.

Sequence of Human immunodeficiency virus type 1 integrase (Q7ZJM1 whole entry): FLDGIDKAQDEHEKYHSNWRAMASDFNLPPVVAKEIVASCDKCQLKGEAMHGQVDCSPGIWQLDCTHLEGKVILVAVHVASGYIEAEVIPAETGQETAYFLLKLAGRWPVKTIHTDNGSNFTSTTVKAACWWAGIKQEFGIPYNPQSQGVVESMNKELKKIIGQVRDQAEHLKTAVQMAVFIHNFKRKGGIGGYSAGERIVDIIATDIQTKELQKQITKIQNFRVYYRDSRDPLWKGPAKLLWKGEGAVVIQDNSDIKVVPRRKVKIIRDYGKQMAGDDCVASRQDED

By EC50 is commonly meant the midpoint of the concentration-response curve. Low values mean higher potency in that assay, high ones lower potency in that assay. In general, CC50 refers to the concentration that lowers cell viability or growth by half. High values mean lower toxicity to the cells, low ones greater toxicity to the cells. For `CCOC(=O)C(=O)CC(=O)/C=C/c1cccn1Cc1ccc(F)cc1`, a half-maximal response in the data set with MT4 (EC50) required 12 µM. In data set [1], this compound gave a 50% cytotoxic concentration (CC50) of 55 µM.
What is called IC50 is the concentration that gives 50% inhibition. High values mean lower potency, low ones higher potency. In the case of `O=C(/C=C/c1cccn1Cc1ccc(F)cc1)CC(=O)C(=O)O`, the concentration giving a half-maximal response (EC50) with MT4 came to 11 µM. Besides, the Selectivity index in data set [2] amounted to 7.3. For the same compound, in data set [3], the half-maximal inhibitory concentration (IC50) was 61 µM and 72 µM. This compound yielded a 50% cytotoxic concentration (CC50) in data set [1] of 80 µM.
On to `CCOC(=O)C(=O)CC(=O)/C=C/c1cccn1Cc1ccc(OC)cc1`, for which the EC50 with MT4 is above 27 µM. Further, in data set [1], the half-maximal cytotoxic concentration (CC50) amounted to 27 µM.
Regarding `O=C(/C=C/c1cccn1Cc1ccc([N+](=O)[O-])cc1)CC(=O)C(=O)O`, the EC50 in the data set on MT4 was above 33 µM. Moreover, the 50% cytotoxic concentration (CC50) in data set [4] was 33 µM. For the same compound, the 50% inhibitory concentration (IC50) in data set [3] is 76 µM and 92 µM.
Regarding `CCOC(=O)C(=O)CC(=O)/C=C/c1cccn1Cc1ccc(C)cc1`, in the data set on MT4, the EC50 is above 7 µM. The same compound came in with a 50% cytotoxic concentration (CC50) in data set [1] of 7 µM.
In the data set on MT4, `CCOC(=O)C(=O)CC(=O)/C=C/c1cccn1Cc1ccc([N+](=O)[O-])cc1` yielded an EC50 above 31 µM. Besides, the IC50 in data set [3] is 57 µM and 45 µM. Besides, in data set [1], the CC50 turned out to be 31 µM.
Consider `O=C(O)C(=O)CC(=O)c1cccn1Cc1ccc(F)cc1`, for which the midpoint of the response in the data set on MT4, the EC50, lay at 1.5 µM.
`CCOC(=O)C(=O)CC(=O)/C=C/c1cccn1Cc1ccc(Cl)cc1`: the 50% effective concentration (EC50) in the data set on MT4 was above 52 µM. Further, in data set [1], the 50% cytotoxic concentration (CC50) was found to be 52 µM.
In the data set with MT4, `O=C(/C=C/c1cccn1Cc1ccc(Cl)cc1)CC(=O)C(=O)O` registered an EC50 above 95 µM. Also, the IC50 in data set [3] was 50 µM and 65 µM. In data set [1], the CC50 was 95 µM.
With `O=C(/C=C/c1cccn1Cc1ccccc1)CC(=O)C(=O)O`, a half-maximal response with MT4 (EC50) required 1.5 µM. Also, in data set [1], half-maximal cytotoxicity (CC50) was put at 61 µM.
For `COc1ccc(Cn2cccc2/C=C/C(=O)CC(=O)C(=O)O)cc1` the same measures were above 78 µM and 78 µM.
In the case of `CCOC(=O)C(=O)CC(=O)/C=C/c1cccn1Cc1ccccc1`, it took 17 µM to reach half-maximal cytotoxicity in data set [1] (CC50).
In the data set on MT4, `Cc1ccc(Cn2cccc2/C=C/C(=O)CC(=O)C(=O)O)cc1` had an EC50 above 41 µM. Besides, the CC50 in data set [1] came to 41 µM.
